The results in this text go back to ChEMBL document CHEMBL1137752, “Hydroxychalcones induce apoptosis in B16-F10 melanoma cells via GSH and ATP depletion” (Eur J Med Chem, 2009).

In assay [1] the test system is B16-F10. Description: Induction of apoptosis in mouse B16F10 cells assessed as DNA fragmentation at IC50 after 24 hrs by gel electrophoresis. The format is functional, cell-based. The gist of the method: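 DNA ladder assay: 5 × 10⁵ B16-F10 cells were treated for 24 h with each compound at its cell-viability IC50 (DMSO 0.1% final). DNA was ethanol-precipitated, RNase A-treated at 37 °C for 1 h, run on 1.5% agarose and stained with ethidium bromide.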

For assay [2], the system named is B16-F10. Nature of the assay: Cytotoxicity against mouse B16F10 cells after 72 hrs by MTT assay. The format is functional, cell-based. As to conditions: B16-F10, 72 h. In outline:
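MTT viability assay on B16-F10 cells seeded at 1 × 10⁴ cells/well. Compounds were dissolved in DMSO (0.1% final) and tested over 0–40 µM for 72 h at 37 °C in triplicate. MTT was added for 3 h and formazan dissolved in acidified isopropanol (HCl 0.04 M). Absorbance read at 540 nm. IC50 taken from concentration–response curves against untreated control.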

The subject of assay [3] is B16-F10. Nature of the assay: Induction of apoptosis in mouse B16F10 cells assessed as decrease in ATP level after 24 hrs by bioluminescent assay. It is filed as functional, cell-based. The gist of the method:
(§1)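 Intracellular ATP was measured by luciferin–luciferase bioluminescence. About 3 × 10⁵ B16-F10 cells were exposed to 0–100 µM compound for 24 h, pelleted, and extracted with 1.25% trichloroacetic acid on ice for 30 min. Extracts were neutralized with Tris-acetate 1 M pH 7.5 and diluted 4-fold before reading. Three experiments in triplicate.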

In assay [4] the test system is B16-F10. Description: Induction of apoptosis in mouse B16F10 cells assessed as decrease in total glutathione level up to 100 uM after 24 hrs by glutathione reductase method. The format is functional, cell-based. The gist of the method: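 About 3 × 10⁵ B16-F10 cells were treated with 0–100 µM compound for 24 h. A mitochondria-enriched fraction was prepared by centrifugation after homogenization in Tris-sucrose buffer and sonication. Total glutathione (GSH + GSSG) was assayed by the glutathione reductase/DTNB/NADPH method in phosphate buffer 100 mM pH 7.4. Absorbance at 412 nm was read every minute for 5 min against a GSH standard curve.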

For assay [5], the system named is B16-F10. Description: Cytotoxicity against mouse B16F10 cells at 100 uM after 24 hrs by MTT assay relative to control. It is filed as functional. The gist of the method: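 Single-concentration screen in which B16-F10 cells (1 × 10⁵) were exposed to 100 µM compound for 24 h. Viability was read by MTT, with control optical density set as 100%. Three experiments in triplicate, mean ± S.E.M.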
(Tetrazolium assays rely on reduction of a dye to a coloured formazan, in cell work by metabolically active cells.)

The test system of assay [6] is B16-F10. Description: Induction of necrosis in mouse B16F10 cells assessed as alteration in ATP level up to 100 uM after 24 hrs by bioluminescent assay. It is filed as functional, cell-based. The gist of the method: as §1

Active and inactive are the calls of the source. No cut-off for these calls is given here.

Take `O=C(/C=C/c1cccc2ccccc12)c1ccccc1O`: the outcome in assay [1] and in assay [4] was Active. In addition, in assay [2], the IC50 (as a rule, the point on the concentration scale where inhibition reaches its midpoint) was determined as 17 µM. Besides, the Activity result is “Dose-dependent effect” in assay [3] and 75.2% in assay [5].

For the molecule `COc1cc(OC)c(C(=O)/C=C/c2ccccc2C(=O)O)c(O)c1Br`, the outcome in assay [6] and in assay [1] was inactive. The midpoint of inhibition in assay [2], the IC50, lay at 30 µM. Besides, the Activity in assay [5] was determined as 50%.

Regarding `O=C(/C=C/c1cccc2ccccc12)c1cccc(O)c1`, the result in assay [1] and in assay [4] was Active. 12 µM corresponded to half-maximal inhibition in assay [2] (IC50). The Activity result in assay [3] was “Dose-dependent effect”; in assay [5], 97.7%.

For the molecule `COc1cc(C(=O)/C=C/c2ccc3ccccc3c2)ccc1O`, the result in assay [5] was inactive.

For the molecule `O=C(/C=C/c1ccc2ccccc2c1)c1ccccc1O`, the result in assay [5] was inactive.

On to `CCCCOc1ccc(/C=C/C(=O)c2c(OC)cc(OC)c(Br)c2O)cc1`, for which the result in assay [5] was inactive.

On to `COc1ccc(/C=C/C(=O)c2c(OC)cc(OC)c(Br)c2O)cc1`, for which, in assay [5], the outcome was inactive.

Regarding `COc1cc(OC)c(C(=O)/C=C/c2c(OC)cccc2OC)c(O)c1Br`, the result in assay [5] was inactive.

As for `COc1cc(O)c(C(=O)/C=C/c2cccc(Cl)c2)c(OC)c1`, the outcome in assay [5] was inactive.

As for `COc1cc(O)c(C(=O)/C=C/c2cccc([N+](=O)[O-])c2)c(OC)c1`, the outcome in assay [5] was inactive.

`COc1cc(OC)c(C(=O)/C=C/c2ccccc2Cl)c(O)c1Br`: in assay [5], the result was inactive.

On to `COc1cc(O)c(C(=O)/C=C/c2cccc3ccccc23)c(OC)c1`, for which the result in assay [5] was inactive.

As to `COc1cc(OC)c(C(=O)/C=C/c2ccc([N+](=O)[O-])cc2)c(O)c1Br`, the result in assay [5] was inactive.
